From PubChem BioAssay AID1448 (The Scripps Research Institute Molecular Screening Center, 2008)
About 630 (0.29%) of roughly 220,000 compounds were called active. Many of the other results were omitted from the sample, so actives are more common in it than they were. Values without a mark were called inactive.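 Rule for the calls: active = activation above its plate's cutoff, the mean activation of the plate's test wells plus 3 SD (cut at about 12% in these data); inactive = the rest.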

target: Mucolipin-3 (Homo sapiens) (UniProt Q8TDD5); test: human TRPML3 channel agonists, primary screen, cell-based, HEK293 TRPML3-YFP, Fluo-8 calcium fluorescence, 3 µM (AID 1448); settings: at 3 µM, active compounds read high, 100% = the carbachol control signal;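 note: 0% = DMSO only wells and 100% = carbachol wells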
Sequence (Q8TDD5 whole entry, looked up): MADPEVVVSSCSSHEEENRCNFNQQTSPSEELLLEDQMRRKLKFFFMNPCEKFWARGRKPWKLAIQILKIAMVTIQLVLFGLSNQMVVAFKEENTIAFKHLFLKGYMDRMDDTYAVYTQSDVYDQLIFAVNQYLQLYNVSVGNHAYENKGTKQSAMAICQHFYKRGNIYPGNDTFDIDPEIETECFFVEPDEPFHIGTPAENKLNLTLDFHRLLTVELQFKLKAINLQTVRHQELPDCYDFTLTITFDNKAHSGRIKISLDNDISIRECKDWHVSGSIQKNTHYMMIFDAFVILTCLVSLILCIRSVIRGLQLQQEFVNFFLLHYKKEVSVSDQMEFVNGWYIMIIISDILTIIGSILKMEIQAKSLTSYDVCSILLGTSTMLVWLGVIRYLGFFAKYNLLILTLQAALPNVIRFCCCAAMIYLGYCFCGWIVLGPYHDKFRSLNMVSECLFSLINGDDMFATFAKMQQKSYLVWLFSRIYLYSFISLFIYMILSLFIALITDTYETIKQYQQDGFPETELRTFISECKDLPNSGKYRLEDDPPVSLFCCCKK
Method in brief: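 Test system: HEK293 cells stably carrying human TRPML3-YFP; Doses: single dose, 3 µM final nominal compound, 0.3% DMSO final; Schedule: dye loading 1 h 37 °C then 30 min ambient, 125 s read; Technique: Fluo-8 calcium fluorescence; Benchmarks: high control carbachol 87 µM, low control DMSO.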

SMILES	activation
Cc1cc(NC(=O)CCC(=O)N(CC(=O)NCC2CCCO2)c2ccccc2C)no1 (centres undefined)	-0.47%
O=C(CSc1nc2ccc(Nc3nc(N4CCOCC4)nc(N4CCOCC4)n3)cc2s1)NCc1ccco1	0.56%
Cc1nnc(N/N=C/C2CC=CCC2)[nH]c1=O (centres undefined)	1.13%
COc1ccc(N(CCC#N)S(=O)(=O)c2ccc(Cl)cc2)cc1	11.9% (active)
O=C1NCC(=O)N(Cc2ccccc2)/C1=C/c1ccccc1	1.86%
COc1ccc(N(Cc2ccccc2)S(=O)(=O)c2cccc(C(=O)O)c2)cc1	0.34%
CCC(C)(C)NC(=O)C(c1ccc(O)cc1)N(C(=O)Cn1nnc2ccccc21)c1ccc(NC(C)=O)cc1 (centres undefined)	0.14%
CC(=O)OC(C)C[N+](C)(C)C (centres undefined)	78.4% (active)
CCN(C(=O)Cc1nc(N)n[nH]1)C1(C(=O)Nc2ccccc2)CCCCC1	-0.28%
COc1ccc(C(=O)NC(=S)NNC(=O)c2c(-c3ccccc3)noc2C)cc1	31.2% (active)
CCOC(=O)N1CCN(C(=O)CN(c2ccc(C)c(C)c2)S(=O)(=O)c2ccccc2)CC1	0.07%
O=S(=O)(c1cccc2nonc12)N1CCN(c2cccc(Cl)c2)CC1	0.52%
CCn1c(Cc2ccccc2)nnc1SCC(=O)Nc1ccccc1	-0.27%
Cc1onc(-c2ccccc2)c1C(=O)NNC(=S)NC(=O)c1ccc(F)cc1	1.79%
O=C(O)CCC(=O)Nc1nc2ccc([N+](=O)[O-])cc2s1	0.5%
CC1=CC2=NC(=O)/C(=C/c3coc4ccccc4c3=O)C(=N)N2O1	18.6% (active)
Cc1ccc(F)cc1NC(=O)N1CCCN(c2ccc(C(F)(F)F)cn2)CC1	2.2%
CCCC(=O)Nc1ccc2c(c1)nc(CCNC(=O)c1ccco1)n2C	0.81%
O=C(Nc1ccccc1N1CCOCC1)c1csc2c1CCCC2	-1.45%
Cc1ccc(C(NC(=O)N2CCCC2)C(Cl)(Cl)Cl)cc1F (centres undefined)	-0.15%
O=C(CSc1nnc2ccc(-c3ccncc3)nn12)N1CCCCC1	-0.71%
COc1cc(OC)cc(C(=O)N[C@H](C(=O)OCC(=O)NC(C)c2ccccc2)C(C)C)c1 (some centres undefined)	17.2% (active)
N#C/C(=C/c1ccc(-c2ccccc2[N+](=O)[O-])o1)C(=O)NCCN1CCCCC1	-0.32%
CCOc1cc(/C=C(\C#N)c2nc(-c3cccs3)c(NC(C)=O)s2)ccc1O	9.68%

SMILES	activation
COc1ccc(Br)cc1CN(C)CC(=O)Nc1cc(Cl)cc(Cl)c1	0.63%
CC(NC(=O)COC(=O)C1CCN(S(=O)(=O)c2ccccc2C(F)(F)F)CC1)c1ccccc1 (centres undefined)	-0.74%
Cc1cc(C)cc(C(=O)NCC(=O)OCC(=O)N2CCCCC2)c1	0.67%
CN(C)c1ccc(/C=C2\NC(=S)N(Cc3ccccc3)C2=O)cc1	19.5% (active)
CC(CC(=O)C1C(C)C=CCC1(C)C)NNC(N)=O (centres undefined)	0.6%
CN(CC(=O)Nc1cccc(F)c1)CC(=O)Nc1cccc([N+](=O)[O-])c1	26.9% (active)
COc1ccc(S(=O)(=O)NC(C)C(=O)Nc2cccc([N+](=O)[O-])c2)cc1 (centres undefined)	-0.47%
Cc1[nH]c2c(C(=O)N3CCCC(CCC(=O)NCc4ccccc4F)C3)cccc2c1C (centres undefined)	-0.04%
Cc1cccn2c(=O)c(/C=C3\SC(=S)N(CC(C)C)C3=O)c(NCCCOC(C)C)nc12	0.65%
CC1(C)CCCC2=C1CC1C(=O)N(c3ccccc3)C(=O)C1C2 (centres undefined)	22.9% (active)
COCCCNC(=S)NC(=O)c1ccccc1	0.01%
COc1ccc(NC(=O)Cn2c(=O)n(Cc3ccco3)c(=O)c3ccccc32)cc1	0.61%
CCOC(=O)CC1C(=O)NCCN1C(=O)COc1ccc(Br)cc1C (centres undefined)	-0.14%
COc1ccc(C[C@H]2CN3C(=NC[C@H]3C)N2CCNC(=O)CCC2CCCCC2)cc1	0.4%
COc1ccc(-c2noc(CSc3ccc(C)cc3)n2)cc1	0.35%
Cc1nn(-c2cc(Cl)ccc2N)c(=O)c2ccccc12	0.26%
Cn1ccc(NC(=O)Nc2ccc(Cl)cc2)n1	1.03%
CN1CCN(/N=C/c2ccc(-c3ccc([N+](=O)[O-])cc3)o2)CC1	4.1%
CC1=CC(C)(C)N(C(=O)CSc2nccn2C)c2cc(C)ccc21	-1.12%
O=C(COC(=O)c1c2c(nc3ccccc13)/C(=C\c1cccs1)CCC2)Nc1ccccc1Cl	0.46%
c1ccc2c(C[n+]3csc4ccccc43)cccc2c1	34.1% (active)
Cc1cs/c(=N\N=C\c2ccc(O)cc2)n1Cc1ccco1	-0.12%
O=C(CN1CCN(C(=S)NC2CCCC2)CC1)Nc1ccc(Oc2ccccc2)cc1	3.02%
COc1cc(OC)c(-n2cc(-c3ccc(Cl)cc3)[nH]c2=O)cc1Cl	12.1% (active)

SMILES	activation
CCn1c(SCC(=O)Nc2nccs2)nnc1-c1ccco1	0.4%
Cc1sc2ncnc(Sc3nc4ccccc4s3)c2c1C	0.98%
CCOc1ccc(Br)cc1S(=O)(=O)N1CCC(C(=O)O)CC1	1.07%
CCn1c(CSc2ncccn2)nnc1SCC(=O)N1c2ccccc2CC1C (centres undefined)	-0.71%
CC1=NN(Cc2ccccc2)C(=O)/C1=C/c1ccc(N(C)C)cc1	-2.14%
O=C(c1nnc(-c2ccc(Cl)cc2)o1)C1CCCC1	0.06%
O=C(CCc1ccccc1)Nc1ncc([N+](=O)[O-])s1	8.03%
CCN(CC)c1ccc2cc(C(=O)O)c(=O)oc2c1	0.92%
Cn1cccc1/C=N/NC(=O)c1ccc(OC(F)(F)C(F)F)cc1	0.29%
O=C(O)C(c1ccccc1)C1(O)CCCCC1 (centres undefined)	1.12%
O=c1[nH]c2c(c(=O)n1Cc1ccccc1)CCC2	0.43%
CCOC(=O)CC1C(=O)NCCN1c1nc2c(C)cccn2c(=O)c1/C=C1\SC(=S)N(C(C)CC)C1=O (centres undefined)	11.9% (active)
Cc1ccc(O)c(NC(=S)NC(=O)COc2ccc(Br)cc2)c1	20.5% (active)
Cc1ccc(CN(C)CC(=O)Nc2cccc([N+](=O)[O-])c2)o1	-0.52%
COCc1cc(=O)[nH]c(SC)n1	0.74%
COc1ccc(-c2noc(-c3ccc(C)cc3)n2)cc1	1.08%
COc1ccc(CNC(=O)CN(Cc2ccc(Cl)cc2)S(C)(=O)=O)cc1	0.83%
COc1ccc(S(=O)(=O)N(C)CC(=O)N2CCCC2)cc1Cl	0.85%
CC1=CC(C)(C)N(C(=O)CSc2nnc(-c3ccccc3)o2)c2ccc(C)cc21	23.2% (active)
Cc1[nH]n(-c2ccccc2)c(=O)c1N=Nc1ccccc1C(=O)N1CCCCC1	0.09%
COc1cc(N/C=C2\CC(=O)NC(C)=C2C#N)cc(OC)c1OC	0.7%
COc1ccc(OC)c(NC(=S)N2CCc3ccccc3C2)c1	-0.32%
COc1cccc2c(=O)n(CC(=O)N3CCCCCC3)ccc12	0.82%
CC(=O)c1ccc(-c2ccc(Cn3c(C)nc4cc(N)c(C)nc43)cc2)cc1	0.69%

SMILES	activation
COCCNC(=O)C(OC(=O)c1cccs1)c1ccc(F)cc1 (centres undefined)	0.35%
CCC(C)NC(=O)c1ccc(N2CCC3(CC2)OCCO3)c([N+](=O)[O-])c1 (centres undefined)	-0.07%
Cc1ccc(NC(=O)CN(C)CC(=O)Nc2cccc(F)c2)cc1[N+](=O)[O-]	4.13%
CCN(CC)S(=O)(=O)c1ccc2c3c(cccc13)C(=O)S2	12.9% (active)
CC(NC(=O)C(C)(C)C)C(c1cccs1)N1CCN(Cc2ccccc2)CC1 (centres undefined)	-0.4%
CCN(CC)c1ccc2cc(C(N)=O)/c(=N\NC(=O)c3ccncc3)oc2c1	22.1% (active)
Cc1ccc(N2C(=O)C3CC3C2=O)cc1 (centres undefined)	0.72%
CCOc1ccc(NC(=O)NNC(=O)c2ccc(Cl)cc2Cl)cc1	0.56%
O=S(=O)(c1ccc(NC(=S)NN=C(C2CC2)C2CC2)cc1)N1CCOCC1	0.74%
CCN1CCN(CCNC(=O)c2ccc(/C=C3/Sc4ccccc4N(Cc4cccc(C)c4)C3=O)cc2)CC1	1.89%
COc1ccc(S(=O)(=O)N2CCCC2)c(C)c1C	13.3% (active)
CC(C)Cc1nc(Cl)c(C#N)c2c1CCC2	-0.84%
Cc1ccnc(NC(=O)c2ccc(Cl)c([N+](=O)[O-])c2)c1	0.05%
CC(C)CCC(C)NC(=O)c1ccc2nccnc2c1 (centres undefined)	-0.61%
CCOc1cc(/C=C2/C(=N)N3OC(C)=CC3=NC2=O)ccc1OC	0.9%
CCCN(C(=O)CSc1nnnn1C)c1c(N)n(Cc2ccccc2)c(=O)[nH]c1=O	-0.23%
CC(C)CNC(=O)C(=O)Nc1ccc(N(C)C)cc1	1.3%
COCCNc1nc2nonc2nc1N1CCCC1c1nccs1 (centres undefined)	0.19%
CN(Cc1nc(-c2cnccn2)no1)Cc1n[nH]c2c1CCCCC2	0.69%
O=C1/C(=C/c2cccs2)SC(=S)N1C1CCS(=O)(=O)C1 (centres undefined)	0.54%
CCC(C)(C)c1ccc(OCC(=O)N(C)C)c(C(C)(C)CC)c1	0.49%
O=C(Nc1nc2ccc([N+](=O)[O-])cc2s1)c1ccncc1	1.14%
